Drawing on ChEMBL document CHEMBL3352270, “Antimalarial activity of abietane ferruginol analogues possessing a phthalimide group” (Bioorg Med Chem Lett, 2014), this text covers EC50, selectivity ratio and IC50 for 13 compounds.

The subject of data set [1] is BJ. Description: Cytotoxicity against human BJ cells. It is filed as ADME, cell-based.
Data set [2] concerns HEK293. The experiment in a line: Cytotoxicity against HEK293 cells. It is filed as functional, cell-based. The settings on record: Homo sapiens.
For data set [3], the system named is Plasmodium falciparum. The experiment in a line: microbe, parasite or virus in culture. It is filed as functional, organism-based. The settings on record: 3D7, 72 h.
Data set [4] concerns Raji. The experiment in a line: Cytotoxicity against human Raji cells. It is filed as functional, cell-based.
For data set [5], the system named is Plasmodium falciparum. Description: microbe, parasite or virus in culture. It is filed as functional, organism-based. The following applies: K1, 72 h.
For data set [6], the system named is HepG2. The experiment in a line: Cytotoxicity against human HepG2 cells. It is filed as functional, cell-based.
Data set [7] can be described thus: Selectivity index, ratio of cytotoxic EC50 against human cells to EC50 for Plasmodium falciparum 3D7. The settings on record: human cells (cell line not named).
Data set [8] in a line: Selectivity index, ratio of cytotoxic EC50 against human cells to EC50 for Plasmodium falciparum K1. The settings on record: human cells (cell line not named).
A short description of data set [9]: Selectivity index, ratio of cytotoxicity against human HepG2 cells to IC50 for Plasmodium falciparum D10. It is filed as toxicity, cell-based. The settings on record: read-out: Selectivity Index.
In data set [10] the test system is Plasmodium falciparum. Description: Antimalarial activity against chloroquine-resistant Plasmodium falciparum W2. It is filed as functional, organism-based.
Data set [11] can be described thus: Selectivity index, ratio of cytotoxicity against rat L6 cells to IC50 for Plasmodium falciparum K1. It is filed as toxicity, cell-based. The following applies: read-out: Selectivity Index.
The subject of data set [12] is Plasmodium falciparum. The experiment in a line: Antimalarial activity against chloroquine-sensitive Plasmodium falciparum D6. It is filed as functional, organism-based.
Data set [13] deals with Plasmodium falciparum. The experiment in a line: Antimalarial activity against chloroquine-resistant Plasmodium falciparum K1. It is filed as functional, organism-based.
Data set [14] can be described thus: Selectivity index, ratio of cytotoxicity against CHO cells to IC50 for Plasmodium falciparum D10. It is filed as toxicity, cell-based. The following applies: hamster, read-out: Selectivity Index.
Data set [15] deals with Plasmodium falciparum. The experiment in a line: Antimalarial activity against Plasmodium falciparum D6. It is filed as functional, organism-based.
In data set [16] the test system is Plasmodium falciparum. The experiment in a line: Antimalarial activity against Plasmodium falciparum K1. It is filed as functional, organism-based. In outline:
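Chloroquine-resistant K1 strain of P. falciparum; […].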

Data set [17] has as its system Plasmodium falciparum. The experiment in a line: Antimalarial activity against Plasmodium falciparum D10. It is filed as functional.
Data set [18] can be described thus: Selectivity index, ratio of cytotoxicity against CHO cells to IC50 for Plasmodium falciparum K1. It is filed as toxicity, cell-based. The following applies: hamster, read-out: Selectivity Index.
A short description of data set [19]: Selectivity index, ratio of cytotoxicity against human HepG2 cells to IC50 for Plasmodium falciparum K1. It is filed as toxicity, cell-based. The following applies: read-out: Selectivity Index.

SMILES strings stand for the structures. Converted amounts (≈) assume the structure as drawn.

With `CC(C)c1ccc2c(c1)CC[C@H]1[C@](C)(CN3C(=O)c4ccccc4C3=O)CCC[C@]21C`, the 50% effective concentration (EC50) (usually the concentration at which the effect is half-maximal) in [1] was > 25 µM; in data set [2] it was > 25 µM; in data set [3], 1.36 µM; in data set [4], > 25 µM; in data set [5], 15 µM; in [6], > 25 µM. Also, in data set [7], the selectivity ratio was > 18.4.

On to `CC(=O)c1cc2c(cc1C(C)C)CC[C@H]1[C@](C)(CN3C(=O)c4ccccc4C3=O)CCC[C@]21C`, for which the EC50 in data set [1] is > 25 µM; in data set [2], > 25 µM; in data set [3], 0.086 µM; in data set [4], > 25 µM; in data set [5] it was 0.201 µM; in data set [6] it was > 25 µM. Also, the results for the selectivity ratio in [8] and in data set [7] were > 124 and > 290, respectively.

In the case of `CC(=O)Oc1cc2c(cc1C(C)C)CC[C@H]1[C@](C)(CN3C(=O)c4ccccc4C3=O)CCC[C@]21C`, the EC50 in [1] is > 25 µM; in data set [2], > 25 µM; in data set [3], 2.09 µM; in data set [4] it was > 25 µM; in data set [5], 15 µM; in data set [6] it was > 25 µM. For the same compound, the selectivity ratio in [7] was > 12.

For `CC(C)c1cc2c(cc1O)[C@@]1(C)CCC[C@@](C)(CN3C(=O)c4ccccc4C3=O)[C@@H]1CC2`, the EC50 was > 25 µM in [1]; > 25 µM in data set [2]; 15 µM in data set [3]; > 25 µM in data set [4]; 4 µM in data set [5]; > 25 µM in data set [6]. In data set [8], the selectivity ratio is > 6.3.

Consider `CC(C)c1cc2c(cc1O)[C@@]1(C)CCC[C@@](C)(CN)[C@@H]1CC2`, for which the concentration giving a half-maximal response (EC50) in [1] was 17.4 µM; in [2], > 25 µM; in [3], 6.67 µM; in data set [4], > 25 µM; in [5], 15 µM; in data set [6] it was > 25 µM. In data set [7], the selectivity ratio was 2.6.

With `CC(C)c1cc2c(cc1O)[C@@]1(C)CCC[C@@](C)(CN3C(=O)c4c(Cl)c(Cl)c(Cl)c(Cl)c4C3=O)[C@@H]1CC2`, the concentration giving a half-maximal response (EC50) in data set [1] was > 25 µM; in data set [2], > 25 µM; in [3], 15 µM; in data set [4], > 25 µM; in data set [5], 15 µM; in [6], > 25 µM.

As to `CC(=O)Oc1cc2c(cc1C(C)C)CC[C@H]1[C@](C)(CN3C(=O)c4c(Cl)c(Cl)c(Cl)c(Cl)c4C3=O)CCC[C@]21C`, the EC50 is > 25 µM in data set [1]; > 25 µM in [2]; 15 µM in [3]; > 25 µM in data set [4]; 15 µM in data set [5]; > 25 µM in data set [6].

In the case of `CC(=O)Oc1cc2c(cc1C(C)C)C(=O)C[C@H]1[C@](C)(CN3C(=O)c4c(Cl)c(Cl)c(Cl)c(Cl)c4C3=O)CCC[C@]21C`, the EC50 is > 25 µM in data set [1]; > 25 µM in [2]; 15 µM in data set [3]; > 25 µM in [4]; 15 µM in [5]; > 25 µM in [6].

As for `CC(=O)Oc1cc2c(cc1C(C)C)/C(=N/NS(=O)(=O)c1ccc(C)cc1)C[C@H]1[C@](C)(CN3C(=O)c4c(Cl)c(Cl)c(Cl)c(Cl)c4C3=O)CCC[C@]21C`, the EC50 in data set [1] was > 25 µM; in data set [2] it was > 25 µM; in data set [3] it was 15 µM; in data set [4], > 25 µM; in [5], 15 µM; in data set [6] it was > 25 µM.

As for `CC(C)c1cc2c(cc1O)[C@@]1(C)CCC[C@@](C)(C=O)[C@@H]1CC2` [18-OXOFERRUGINOL], the EC50 in [1] was > 25 µM; in [2], > 25 µM; in data set [3], 15 µM; in data set [4], > 25 µM; in data set [5], 15 µM; in data set [6] it was > 25 µM.

In the case of `CCN(CC)CCCC(C)Nc1ccnc2cc(Cl)ccc12` (stereo not given) [CHLOROQUINE], the EC50 was > 25 µM in data set [1]; > 25 µM in [2]; 0.023 µM in data set [3]; > 25 µM in data set [4]; 0.69 µM in data set [5]; > 25 µM in data set [6].

In the case of `CC(C)c1cc2c(cc1O)[C@@]1(C)CCCC(C)(C)[C@@H]1CC2` [FERRUGINOL], the selectivity ratio in data set [9] was > 65; in data set [8] it was 8.6; in data set [11], 15.6; in [14], > 65; in data set [18] it was > 65; in data set [7], 4.6. The selectivity ratio in data set [19] is > 65. Also, the EC50 in data set [1] is 19.6 µM; in data set [2], > 25 µM; in data set [3] it was 2.47 µM; in data set [4], 11.5 µM; in [5], 1.33 µM; in [6] it was > 25 µM. The IC50 (usually the midpoint of a concentration-inhibition curve) in data set [10] is 3.5 µg/mL (≈ 12.2 µM); in [12], 4.2 µg/mL (≈ 14.7 µM); in data set [13] it was 0.9 µM; in data set [15] it was 1.95 µg/mL (≈ 6.81 µM); in data set [16] it was < 1 µg/mL; in data set [17], < 1 µg/mL.

Consider `CC(C)=CCC[C@]1(C)C=Cc2c(O)c3c(c(CC=C(C)C)c2O1)O[C@]12C(=C[C@@H]4C[C@H]1C(C)(C)O[C@@]2(C/C=C(/C)C(=O)O)C4=O)C3=O` [GAMBOGIC ACID], for which the 50% effective concentration (EC50) in data set [1] is 0.21 µM; in data set [2], 0.21 µM; in [4], 0.24 µM; in data set [6] it was < 2 µM.
